Reference: article PMC3941710 (Journal of medicinal chemistry, 2009)

Experiments:
[1] = Binding and stability in rabbit serum
[2] = Binding and stability in mouse serum
Stability in PBS = format: physicochemical; conditions: PBS/CH3CN 10:1, pH 7.1, ambient temperature, up to 24 h
[3] = system: LNCaP human prostate cancer cells; assay: Uptake and subcellular distribution in LNCaP cells; format: cell-based; conditions: proliferating LNCaP monolayer, 24 h exposure
MCF-7 cells = assay: Uptake of 8 in MCF7 cells with or without DHT at 4 °C; format: cell-based, human; conditions: 0.1 μCi/mL 8, 0.1 μM DHT, 16 h
How it was run: (§1)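 Cells with very low or no AR expression. Non-radioactive DHT competitor was added before the radioiodinated test compound to block AR binding. Cells were grown with the test compound at 4 °C for 16 h and cellular retention was compared with DHT-free cells.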

[4] = Binding and stability in human serum
[5] = molecular target: T1, human sex hormone binding globulin (SHBG) (Homo sapiens, UniProt P04278); assay: Binding to purified human SHBG; conditions: size-exclusion HPLC / ITLC
T1 sequence (P04278 30-402): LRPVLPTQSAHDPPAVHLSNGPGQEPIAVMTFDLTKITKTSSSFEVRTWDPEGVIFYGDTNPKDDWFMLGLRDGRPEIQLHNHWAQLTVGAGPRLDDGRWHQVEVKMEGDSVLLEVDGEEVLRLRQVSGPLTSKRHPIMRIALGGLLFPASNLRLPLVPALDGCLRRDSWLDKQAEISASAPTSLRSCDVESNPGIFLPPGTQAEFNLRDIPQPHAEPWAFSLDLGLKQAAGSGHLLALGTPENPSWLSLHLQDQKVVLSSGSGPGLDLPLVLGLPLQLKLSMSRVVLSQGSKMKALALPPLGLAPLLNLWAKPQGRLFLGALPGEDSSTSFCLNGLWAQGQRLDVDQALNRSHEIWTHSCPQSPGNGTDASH

[6] = system: intraperitoneal NIH:OVCAR-3 xenografts; assay: Biodistribution and imaging of 8 in athymic mice with ip NIH:OVCAR-3 xenografts; format: in vivo, mouse
[7] = system: intraperitoneal NIH:OVCAR-3 xenografts; assay: Therapy with 8 in OVCAR-3-bearing athymic mice; format: in vivo, mouse
PC-3 cells = assay: Uptake of 8 in PC-3 cells with or without DHT at 4 °C; format: cell-based, human; conditions: 0.1 μCi/mL 8, 0.1 μM DHT, 16 h
How it was run: as §1

[8] = system: LNCaP human prostate cancer cells; assay: Cell survival of LNCaP cells; format: cell-based; conditions: 48 h, extracellular concentration 8 μCi/mL
How it was run: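 LNCaP cells plated at 2000 cells/well, allowed to attach for 24 h, then given fresh charcoal–dextran-stripped medium containing radioactive test compound. Survival read by CellTiter-Fluor viability assay or CellTiter 96 AQueous One Solution proliferation assay.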

[9] = Biodistribution of fractionated ip doses of 13 in healthy mice; format: in vivo, mouse; conditions: control (healthy) mice
[10] = system: intraperitoneal NIH:OVCAR-3 xenografts; assay: Fractionated therapy and biodistribution of 13 in OVCAR-3-bearing mice; format: in vivo, mouse
[11] = system: intraperitoneal NIH:OVCAR-3 xenografts; format: in vivo, mouse
[12] = cell pellet, six fractionated ip treatments
[13] = 13 (0.25 mCi) + SHBG therapy group, or SHBG only

For C[C@]12CCC(=O)C[C@@H]1CC[C@@H]1[C@@H]2CC[C@]2(C)[C@@H](OC(=O)CCC(=O)O[C@H]3C[C@H](n4cc([125I])c(=O)[nH]c4=O)O[C@@H]3CO)CC[C@@H]12 [compound 8, 5-[^125I]Iodo-3′-O-(17β-succinyl-5α-androstan-3-one)-2′-deoxyuridine], the “binding to SHBG in rabbit serum” value [1] was “bind to SHBG in rabbit and human serum”, the intact compound remaining ([1]; rabbit serum, after 60 min of incubation) was > 84% and the “binding to mouse serum” value [2] was “does not bind to mouse serum”. For the same molecule, the “time in which mouse serum degrades 8 to 1” value ([2]; mouse serum, no SHBG) was < 10 min, the “stability in PBS” value (Stability in PBS) was “stable in PBS” and the “Bmax (single cell-binding isotherm)” value [3] was 1.4 × 10^−6 pmol/cell. For the same molecule, the “effect of DHT competitor on cellular retention” value (MCF-7 cells) was “In neither PC-3 nor MCF-7 cells was the cellular retention of 8 influenced by the presence of competitor”, the “binding to SHBG in human serum” value [4] was “bind to SHBG in rabbit and human serum” and the intact compound remaining ([4]; human serum, after 60 min of incubation) was > 91%. For the same molecule, the “binding to pure SHBG isolated from human serum” value (“binding to pure SHBG isolated” below) [5] was “bind to pure SHBG isolated from human serum”, the “peritoneal lavage radioactivity associated with OVCAR-3 cells” value ([6]; 24 h and later after ip administration) was > 95% and the uptake in uterus ([6]; 72 h after ip administration) was “up to 1 % ID/g”. The “whole body radioactivity associated with the intraperitoneal tumor (ROI)” value ([6]; 72 h after ip administration of 45 μCi 8) was 8.3% ± 2.1%, the “fraction of lavage radioactivity associated with cancer cells” value ([6]; 72 h after ip injection of 45 μCi 8) was > 97% and the “radioactivity retained in tumors” value ([7]; 12 days after the last of six therapeutic doses, decay corrected) was ~ 0.5 % ID/g. For the same molecule, the “range of weight” value [7, 12] was 0.012 to 0.781 g, the “average cell pellet weight (g) (SEM)” value ([7]; six fractionated ip treatments) was 0.380(0.111) g and the “^125I bound to DNA as share of total cell-associated radioactivity” value ([7]; tumors 12 days after the last of six doses) was 86.8% ± 7.4%. For the same molecule, the “effect of DHT competitor on cellular retention” value (PC-3 cells) was “In neither PC-3 nor MCF-7 cells was the cellular retention of 8 influenced by the presence of competitor”.

In the case of C[C@]12CCC(=O)C[C@@H]1CC[C@@H]1[C@@H]2CC[C@]2(C)[C@@H](OC(=O)CCC(=O)O[C@H]3C[C@H](n4cc([125I])c(=O)[nH]c4=O)O[C@@H]3COP(=O)(O)O)CC[C@@H]12 [compound 13, 5-[^125I]Iodo-3′-O-(17β-succinyl-5α-androstan-3-one)-2′-deoxyuridin-5′-yl Monophosphate], the cells dead [8] is reported as “Ninety percent”, the “binding to SHBG in rabbit serum” value [1] is reported as “bind to SHBG in rabbit and human serum” and the “binding to mouse serum” value [2] is reported as “appears to bind to some unidentified component of mouse serum”. For the same molecule, the “stability in PBS” value (Stability in PBS) was “stable in PBS”, the “percent injected dose per gram of tissue, blood” value ([9]; blood) was 0.001(0.0001) percent injected dose per gram of tissue and the “percent injected dose per gram of tissue, heart” value ([9]; heart) was 0.002(0.0003) percent injected dose per gram of tissue. The “percent injected dose per gram of tissue, kidney” value ([9]; kidney) was 0.005(0.0005) percent injected dose per gram of tissue, the “percent injected dose per gram of tissue, large intestine” value ([9]; large intestine) was 0.005(0.0009) percent injected dose per gram of tissue and the “percent injected dose per gram of tissue, liver” value ([9]; liver) was 0.006(0.0005) percent injected dose per gram of tissue. For the same molecule, the “percent injected dose per gram of tissue, lung” value ([9]; lung) was 0.004(0.0007) percent injected dose per gram of tissue, the “percent injected dose per gram of tissue, small intestine” value ([9]; small intestine) was 0.006(0.0016) percent injected dose per gram of tissue and the “percent injected dose per gram of tissue, spleen” value ([9]; spleen) was 0.025(0.0025) percent injected dose per gram of tissue. For the same molecule, the “percent injected dose per gram of tissue, stomach” value ([9]; stomach) was 0.007(0.0002) percent injected dose per gram of tissue, the “percent injected dose per gram of tissue, uterus” value ([9]; uterus) was 0.015(0.0011) percent injected dose per gram of tissue and the “binding to SHBG in human serum” value [4] was “bind to SHBG in rabbit and human serum”. For the same molecule, the “percent injected dose per gram of tissue, blood” value ([10]; OVCAR-3 mice, blood) was 0.003(0.0010) percent injected dose per gram of tissue, the “percent injected dose per gram of tissue, heart” value ([10]; OVCAR-3 mice, heart) was 0.003(0.0004) percent injected dose per gram of tissue and the “percent injected dose per gram of tissue, kidney” value ([10]; OVCAR-3 mice, kidney) was 0.013(0.0063) percent injected dose per gram of tissue. For the same molecule, the “percent injected dose per gram of tissue, large intestine” value ([10]; OVCAR-3 mice, large intestine) was 0.008(0.0009) percent injected dose per gram of tissue, the “percent injected dose per gram of tissue, liver” value ([10]; OVCAR-3 mice, liver) was 0.017(0.0020) percent injected dose per gram of tissue and the “percent injected dose per gram of tissue, lung” value ([10]; OVCAR-3 mice, lung) was 0.008(0.0018) percent injected dose per gram of tissue. The “percent injected dose per gram of tissue, small intestine” value ([10]; OVCAR-3 mice, small intestine) was 0.011(0.0014) percent injected dose per gram of tissue, the “percent injected dose per gram of tissue, spleen” value ([10]; OVCAR-3 mice, spleen) was 0.043(0.0103) percent injected dose per gram of tissue and the “percent injected dose per gram of tissue, stomach” value ([10]; OVCAR-3 mice, stomach) was 0.009(0.0010) percent injected dose per gram of tissue. For the same molecule, the “percent injected dose per gram of tissue, tumor” value ([10]; OVCAR-3 mice, tumor) was 2.892(0.5317) percent injected dose per gram of tissue, the “percent injected dose per gram of tissue, uterus” value ([10]; OVCAR-3 mice, uterus) was 0.027(0.0051) percent injected dose per gram of tissue and the “median weight” value [10, 12] was 0.064 g. For the same molecule, the “range of weight” value [10, 12] was 0.044 to 0.076 g, the “average retention of ^125I in OVCAR-3 cells” value ([10]; fractionated ip doses) was 0.0124 ± 0.0024 cpm/cell and the “radioactivity of surviving cancer cells recovered with DNA” value ([10]; fractionated ip doses, TCA precipitation) was “Virtually all radioactivity associated with surviving cancer cells was recovered with DNA”. The “average cell pellet weight (g) (SEM)” value ([10]; six fractionated ip treatments) was 0.061(0.006) g, the “binding to pure SHBG isolated” value [5] was “bind to pure SHBG isolated from human serum” and the “adverse effects from hematologic data” value ([11]; 0.25 mCi dose) was “no overt adverse effects”. The “fold lower radioactivity in blood than in cancer cells” value ([11]; necropsy after bolus dose of 13) was > 2.5 ×.

In the case of CCOC(=O)CCC(=O)O[C@H]1C[C@H](n2cc([125I])c(=O)[nH]c2=O)O[C@@H]1CO [compound 17, 5-[^125I]Iodo-3′-O-succinyl-2′-deoxyuridine Ethyl Ester], the “binding to pure SHBG isolated” value [5] is reported as “Neither the control reagent 17 nor compound 20, which is the metabolite of 13, binds to SHBG or to any component of analyzed sera”.

For O=c1[nH]c(=O)n([C@H]2C[C@H](O)[C@@H](COP(=O)(O)O)O2)cc1[125I] [compound 20, 5-[^125I]Iodo-2′-deoxyuridine-5′-monophosphate], the intact compound remaining ([2]; mouse serum, after 60 min of incubation) was “does not survive incubation in mouse serum” and the “binding to pure SHBG isolated” value [5] was “Neither the control reagent 17 nor compound 20, which is the metabolite of 13, binds to SHBG or to any component of analyzed sera”.

B1: SHBG: Human SHBG (pure, lyophilized), injected ip alone as control or co-injected with 13 (protein, UniProt P04278 30-402, looked up)
Sex hormone-binding globulin: LRPVLPTQSAHDPPAVHLSNGPGQEPIAVMTFDLTKITKTSSSFEVRTWDPEGVIFYGDTNPKDDWFMLGLRDGRPEIQLHNHWAQLTVGAGPRLDDGRWHQVEVKMEGDSVLLEVDGEEVLRLRQVSGPLTSKRHPIMRIALGGLLFPASNLRLPLVPALDGCLRRDSWLDKQAEISASAPTSLRSCDVESNPGIFLPPGTQAEFNLRDIPQPHAEPWAFSLDLGLKQAAGSGHLLALGTPENPSWLSLHLQDQKVVLSSGSGPGLDLPLVLGLPLQLKLSMSRVVLSQGSKMKALALPPLGLAPLLNLWAKPQGRLFLGALPGEDSSTSFCLNGLWAQGQRLDVDQALNRSHEIWTHSCPQSPGNGTDASH
In the case of B1, the “hematocrit (Ht)” value [11, 13] is reported as 51.4 ± 1.6, the “hemoglobin (Hb)” value [11, 13] is reported as 11.5 ± 1.3 and the “average weight of solid tumors” value ([11]; 13 + SHBG or SHBG only) is reported as 1.9 ± 0.8 g.
